Laboratory results: publication PMC3983351 (Journal of Medicinal Chemistry, 2014)

Experiment: silicate ester hydrolysis rate study by 1H NMR
Assay type: physicochemical
Details: for ∼krel of hydrolysis at C2′: C2′ silicate; for ∼krel of hydrolysis at C2′ / ∼krel of hydrolysis at C7: kobs relative to that of 1d; for ∼krel of hydrolysis at C7: C7 silicate; for difference in krel, triethyl vs trioctyl silicate: 1a vs 1b (PTX) or 4a vs 4b
Summary of the method: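 About 10 mg silicate ester in 900 μL acetone-d6, then 100 μL of 9:1 v/v D2O/TFA added and mixed. Held at 22 °C ± 1.0 °C. 1H NMR at 500 MHz (16 or 32 transients) at 8–30 time points over more than 3 half-lives. The 2′/7-methine signals of silicate and free taxane were integrated against H5. kobs came from the ln[species] vs time slope (three replicates). krel is kobs divided by that of the reference silicate.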

Molecule	∼krel of hydrolysis at C2′	∼krel of hydrolysis at C7	difference in krel, triethyl vs trioctyl silicate
2′-O-(Tri-n-octyloxysilyl)docetaxel [4b]	2600	–	–
CCO[Si](O[C@@H](C(=O)O[C@H]1C[C@@]2(O)[C@@H](OC(=O)c3ccccc3)[C@@H]3[C@]4(OC(C)=O)CO[C@@H]4C[C@H](O)[C@@]3(C)C(=O)[C@H](OC(C)=O)C(=C1C)C2(C)C)[C@@H](NC(=O)c1ccccc1)c1ccccc1)(OC(C)(C)C)OC(C)(C)C [1f, 2′-O-[(Di-tert-butoxy)(ethoxy)silyl]paclitaxel]	5.6	–	–
CCO[Si](OCC)(OCC)O[C@H]1C[C@H]2OC[C@@]2(OC(C)=O)[C@H]2[C@H](OC(=O)c3ccccc3)[C@]3(O)C[C@H](OC(=O)[C@H](O)[C@@H](NC(=O)c4ccccc4)c4ccccc4)C(C)=C([C@@H](OC(C)=O)C(=O)[C@]12C)C3(C)C [3a, 7-O-(Triethoxysilyl)paclitaxel]	–	2200	–
CCO[Si](OCC)(OCC)O[C@@H](C(=O)O[C@H]1C[C@@]2(O)[C@@H](OC(=O)c3ccccc3)[C@@H]3[C@]4(OC(C)=O)CO[C@@H]4C[C@H](O)[C@@]3(C)C(=O)[C@H](OC(C)=O)C(=C1C)C2(C)C)[C@@H](NC(=O)c1ccccc1)c1ccccc1 [1a, 2′-O-[(Triethoxy)silyl]paclitaxel]	18000	–	~3
CCCCCCCCO[Si](OCCCCCCCC)(OCCCCCCCC)O[C@H]1C[C@H]2OC[C@@]2(OC(C)=O)[C@H]2[C@H](OC(=O)c3ccccc3)[C@]3(O)C[C@H](OC(=O)[C@H](O[Si](OCCCCCCCC)(OCCCCCCCC)OCCCCCCCC)[C@@H](NC(=O)c4ccccc4)c4ccccc4)C(C)=C([C@@H](OC(C)=O)C(=O)[C@]12C)C3(C)C [2b, 2′,7-Di-O-(Tri-n-octyloxysilyl)paclitaxel]	3800	340	–
2′-(Trimenthyloxysilyloxy)docetaxel [4d]	0.88	–	–
2′-O-(Triisopropoxysilyl)docetaxel [4c]	260	–	–
2′-(Di-tert-butoxyethoxysilyl)docetaxel [4e]	5.0	–	–
CC(=O)O[C@H]1C(=O)[C@]2(C)[C@@H](O[Si](OC(C)C)(OC(C)C)OC(C)C)C[C@H]3OC[C@@]3(OC(C)=O)[C@H]2[C@H](OC(=O)c2ccccc2)[C@]2(O)C[C@H](OC(=O)[C@H](O[Si](OC(C)C)(OC(C)C)OC(C)C)[C@@H](NC(=O)c3ccccc3)c3ccccc3)C(C)=C1C2(C)C [2c, 2′,7-Di-O-(triisopropoxysilyl)paclitaxel]	520	46	–
CCCCCCCCO[Si](OCCCCCCCC)(OCCCCCCCC)O[C@H]1C[C@H]2OC[C@@]2(OC(C)=O)[C@H]2[C@H](OC(=O)c3ccccc3)[C@]3(O)C[C@H](OC(=O)[C@H](O)[C@@H](NC(=O)c4ccccc4)c4ccccc4)C(C)=C([C@@H](OC(C)=O)C(=O)[C@]12C)C3(C)C [3b, 7-O-(Tri-n-octyloxysilyl)paclitaxel]	–	450	–
CCO[Si](OCC)(OCC)O[C@H]1C[C@H]2OC[C@@]2(OC(C)=O)[C@H]2[C@H](OC(=O)c3ccccc3)[C@]3(O)C[C@H](OC(=O)[C@H](O[Si](OCC)(OCC)OCC)[C@@H](NC(=O)c4ccccc4)c4ccccc4)C(C)=C([C@@H](OC(C)=O)C(=O)[C@]12C)C3(C)C [2a, 2′,7-Di-O-(triethoxysilyl)paclitaxel]	15000	2100	–
CC(=O)O[C@H]1C(=O)[C@@]2(C)[C@H]([C@H](OC(=O)c3ccccc3)[C@]3(O)C[C@H](OC(=O)[C@H](O[Si](OC4CC(C)CCC4C(C)C)(OC4CC(C)CCC4C(C)C)OC4CC(C)CCC4C(C)C)[C@@H](NC(=O)c4ccccc4)c4ccccc4)C(C)=C1C3(C)C)[C@]1(OC(C)=O)CO[C@@H]1C[C@@H]2O (some centres unmarked) [1d, 2′-[(Trimenthyloxy)silyl]paclitaxel]	1.0	–	–
2′-O-(Triethoxysilyl)docetaxel [4a]	6500	–	~3
CC(=O)O[C@H]1C(=O)[C@@]2(C)[C@H]([C@H](OC(=O)c3ccccc3)[C@]3(O)C[C@H](OC(=O)[C@H](O[Si](OC(C)=O)(OC(C)(C)C)OC(C)(C)C)[C@@H](NC(=O)c4ccccc4)c4ccccc4)C(C)=C1C3(C)C)[C@]1(OC(C)=O)CO[C@@H]1C[C@@H]2O [1g, 2′-O-(Di-tert-butoxyacetoxysilyl)paclitaxel]	1900	–	–
CC(=O)O[C@H]1C(=O)[C@@]2(C)[C@H]([C@H](OC(=O)c3ccccc3)[C@]3(O)C[C@H](OC(=O)[C@H](O[Si](OC(C)C)(OC(C)C)OC(C)C)[C@@H](NC(=O)c4ccccc4)c4ccccc4)C(C)=C1C3(C)C)[C@]1(OC(C)=O)CO[C@@H]1C[C@@H]2O [1c, 2′-O-[(Triisopropoxy)silyl]paclitaxel]	570	–	–
